Screens as filed in PubChem BioAssay.
An excerpt weighted towards active compounds, which were near 2.1% of everything screened.
PAX8 inh HTS – inhibitors of PAX8 transcriptional activity in RMG-I cells | RMG-I TPO-luciferase reporter, SteadyGlo, 24 h | inhibition, % at 12.6 µM | AID 652154 | 360,000 tested, 1.2% active;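 active means mean replicate inhibition at least 60% with every replicate also reaching 60%; inconclusive means only one of the two criteria is met; inactive means mean below 60% and not all replicates reaching 60%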;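 further: luciferase light reporting Pax8 driven TPO promoter activity; plate controls were median of neutral control wells for no effect and mitoxantrone controls for full effect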
EWS-Fli inh – blocks EWS/Fli oncoprotein-driven transcription; A673 NR0B1-luciferase reporter, viability-normalised; inhibition, % at 12.6 µM; 350,000 tested, 0.67% active;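 active means mean inhibition of at least 50% after viability correction, with every replicate also passing that limit; inconclusive means mean reaches 50% but only one of two replicates passes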;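 further: firefly luciferase signal divided by Alamar Blue viability fluorescence both relative to DMSO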
Xi reactivation – X-chromosome reactivation activator. 360,000 tested, 0.055% active. XiGFP mouse fibroblasts, % GFP-positive cells imaging, 3 d; cells co-treated with 5-aza-dC sensitizer; scaled so ellipticine positive control = 100%. activation, % at 7.58 µM;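 active means mean normalized replicate activation at least 10% and every replicate at or above 10%; inconclusive means only one of the two criteria met; inactive means mean below 10% and not all replicates reach 10%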;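 further: 0% = median of on-plate neutral control wells and 100% = ellipticine 6 µM median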
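Assay system: SV40-immortalized XiGFP fibroblast cells, line 68-5-11; buffer or medium: DMEM plus 5-aza-dC sensitizer; compound: one concentration, pinned; timing: compounds 3 days, fix/stain 15 min at room temperature; benchmarks: positive control ellipticine, 6 µM final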
PGC1a acetyl inh – PGC1a acetylation modulation, inhibitor mode | AID 651687 | 350,000 tested, 0.17% active | U2OS PGC1a acetylation, AlphaScreen anti-acetyl-lysine; with virally co-expressed GCN5 acetyltransferase | inhibition, % at 15.6 µM;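 active means every replicate shows inhibition of at least 40%; inconclusive means mean inhibition at least 40% but some replicate below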;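 further: 0% = neutral control wells and 100% = positive control wells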
GSIS activator – GLuc luminescence reporter in INS-1E cells, primary screen for activators of glucose-dependent secretion of insulin | 370,000 tested, 0.61% active | AID 743287 | activation, % at 16.6 µM | INS-1E GLuc reporter insulin secretion, 2-3 h;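 active means lowest replicate activation of at least 40%, so every replicate reaches that level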;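 further: 0% = median of neutral control wells and 100% = median of IBMX positive control wells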
MLL AF4-AF9 inh – MLL-AF4/AF9 protein interaction inhibition | P42568 | AlphaScreen, biotin-AF4 peptide binding to FLAG-AF9 | inhibition, % at 10 µM | 350,000 tested, 0.47% active;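 active means every replicate reaching a set inhibition limit, whatever the replicate mean, cut at about 25% in these data; inconclusive means mean inhibition reaches that limit but some replicates miss it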;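 further: 0% = plate neutral control median and 100% = total signal loss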
Target sequence (P42568 whole entry, looked up): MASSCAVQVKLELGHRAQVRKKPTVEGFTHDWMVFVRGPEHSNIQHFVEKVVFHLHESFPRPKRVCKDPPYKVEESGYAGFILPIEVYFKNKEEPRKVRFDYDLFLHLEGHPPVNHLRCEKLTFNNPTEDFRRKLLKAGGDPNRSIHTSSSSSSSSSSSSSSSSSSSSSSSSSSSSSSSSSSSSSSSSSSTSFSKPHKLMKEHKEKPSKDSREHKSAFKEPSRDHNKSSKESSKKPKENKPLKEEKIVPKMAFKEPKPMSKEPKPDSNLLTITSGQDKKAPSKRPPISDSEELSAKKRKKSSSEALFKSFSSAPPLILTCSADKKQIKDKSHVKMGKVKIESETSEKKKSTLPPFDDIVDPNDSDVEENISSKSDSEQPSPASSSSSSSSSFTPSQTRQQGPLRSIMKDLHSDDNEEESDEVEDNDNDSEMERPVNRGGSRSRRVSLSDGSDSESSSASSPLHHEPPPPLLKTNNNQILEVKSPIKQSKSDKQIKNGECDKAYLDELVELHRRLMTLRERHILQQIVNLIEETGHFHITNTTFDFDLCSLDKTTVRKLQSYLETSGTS
AlphaScreen intf – AlphaScreen signal interference counter-screen hit; 530 tested, 45% active; shares compounds with MLL AF4-AF9 inh; AID 720494; signal luminescence; AC50, µM (highest dose often 12 µM), for inactives: at the top dose activity change, negative = inhibition; cut-off not given, nearly all actives have AC50 up to about 14 µM
Starred values were filed as active, the others as inactive; ? = inconclusive; . = no result given.

SMILES | PAX8 inh HTS | EWS-Fli inh | Xi reactivation | PGC1a acetyl inh | GSIS activator | MLL AF4-AF9 inh | AlphaScreen intf
O=C(Nc1cccc(Br)c1)Oc1cccc2cccnc12 | 11 | -8 | 0 | . | -6 | -2 | .
COc1ccccc1NC(c1cccnc1)c1ccc2cccnc2c1O (centres undefined) | 1 | 5 | 0 | 15 | . | 48* | -25%
N=C1C=CC(=C(c2ccc(N)cc2)c2ccc(N)cc2)C=C1 | 59 | 17 | 0 | -13 | . | 45* | 11µM*
Cc1cc(C)c2c(=O)n(CC(=O)N3CCC(N4CCCCC4)CC3)sc2n1 | -33 | -6 | 0 | . | . | -16 | .
CO[C@@H]1CN(C)C(=O)c2cc(NC(=O)Nc3cccc(F)c3)ccc2OC[C@H](C)NC[C@H]1C | . | -4 | 0 | 9 | 3 | 1 | .
C[C@@H]1ON(C)[C@H]2C[C@H]3c4[nH]c5ccc(-c6ccc7c(c6)OCO7)cc5c4CCN3C[C@@H]12 | -30 | 6 | 0 | -7 | -4 | 31* | -15%
COCC#Cc1ccc2c(c1)O[C@H](CN(C)CC1CCOCC1)[C@@H](C)CN([C@@H](C)CO)S2(=O)=O | . | -13 | 1 | 14 | 2 | -4 | .
CN(C)c1cccc2c1C(=O)c1ccccc1C2=O | -14 | 4 | 0 | . | 16 | 43* | 13µM*
Cc1cccc(C)c1OCC(=O)OCC(=O)Nc1ccc(Cl)cn1 | -4 | 3 | 0 | -3 | 25 | -1 | .
O=C(CN1CCCC1)Nc1cc(C(F)(F)F)ccc1Cl | -6 | 10 | 0 | -15 | -2 | -4 | .
COc1ccc(C(=O)NNC(=O)Cc2ccc([N+](=O)[O-])cc2)cc1 | 10 | . | 0 | -4 | 19 | . | .
CC1Cc2ccccc2N1C(=O)c1ccc(N2CCCC2)c([N+](=O)[O-])c1 (centres undefined) | -4 | -7 | 0 | 9 | 15 | 23 | -21%
CCOc1ccc(Nc2nc(NCC3CCCO3)c3ccccc3n2)cc1 (centres undefined) | 22 | 11 | 0 | 0 | -10 | 28* | -11%
C[C@H](CO)N1C[C@H](C)[C@@H](CN(C)C(=O)NC2CCCCC2)OCCCC[C@H](C)Oc2ccc(NC(=O)Nc3ccc(C(F)(F)F)cc3)cc2C1=O | 49 | 21 | 0 | 16 | 10 | -4 | .
CCN(CC)CCNc1cccc2sc3ccccc3c(=O)c12 | 44 | 0 | 0 | 1 | . | 29* | 2.2µM*
Cc1noc(C)c1NC(=O)N(C)C[C@H]1Oc2ccc(NS(=O)(=O)c3cccs3)cc2C(=O)N([C@@H](C)CO)C[C@H]1C | . | -9 | 1 | 4 | 13 | -13 | .
COc1cccc2sc(N(CCCN(C)C)C(=O)c3ccc(S(=O)(=O)N4CCCc5ccccc54)cc3)nc12 | . | 33 | 0 | -1 | -27 | 36* | -18%
CCCNC(=O)N1CC2(CN(C(=O)c3cccnc3)C2)c2c([nH]c3cc(OC)ccc23)[C@H]1CO | . | . | 0 | . | 13 | . | .
O=C(O)CCCNc1cc(N2CCN(C(=O)c3ccco3)CC2)c2noc3c2c1C(=O)c1ccccc1-3 | 4 | -27 | 0 | . | -5 | 37* | -21%
CN(C)CCNc1nc2sc3c(c2c(=O)n1CCc1ccccc1)CCCCC3 | -12 | 7 | 0 | . | . | 31* | -8%
C#CCOCCOCCOCCNc1nc(N2CCN(C(=O)[C@H](CCCN=C(N)N)n3cc(C(N)[C@@H](C)CC)nn3)CC2)nc(N2CCN(C(=O)[C@H](CCCCN)n3cc([C@@H](N)CC(N)=O)nn3)CC2)n1 (some centres undefined) | 5 | -8 | 0 | . | 2 | 37* | -13%
N#C/C(C(N)=O)=c1/ccc2c(c1)N1C3=C(CCCC3)CC3CCCCC31N=2 (centres undefined) | . | . | . | . | . | 85* | 2.7µM*
COc1ccccc1C#Cc1ccc2c(c1)[C@H]1[C@H](CCN1C(=O)c1ccncc1)[C@@H](CO)N2 | . | . | 0 | . | -15 | 51* | 8µM*
Cc1cc(C)c2oc(C(=O)NC3CCS(=O)(=O)C3)cc(=O)c2c1 (centres undefined) | -6 | -4 | 0 | -2 | 8 | -1 | .
COc1ccc(CN2CC3(C2)CN(Cc2ccc4c(c2)OCO4)[C@H](CO)c2[nH]c4cc(OC)ccc4c23)cc1 | . | 16 | 0 | 14 | -9 | 36* | -28%
SMILES | PAX8 inh HTS | EWS-Fli inh | Xi reactivation | PGC1a acetyl inh | GSIS activator | MLL AF4-AF9 inh | AlphaScreen intf
O=C(c1cccnc1)N1C[C@@H]2[C@H](c3ccccc31)[C@H](CO)N2C(=O)Nc1ccccc1 | -4 | -4 | 0 | 9 | 4 | -2 | .
COc1ccc(CNC(=O)CCCn2c(=O)c3cccn3c3cccnc32)cc1 | -2 | -2 | 0 | -5 | 14 | -3 | .
CN1CCN(CCCCOc2ccccc2C=O)CC1 | -2 | 14 | 0 | -3 | 8 | 33* | -36%
CCOC(=O)/C(C#N)=C/c1c(N2CCN(Cc3ccc4c(c3)OCO4)CC2)nc2c(C)cccn2c1=O | 2 | 19 | 0 | 3 | -8 | 39* | -7%
C[C@H](CO)N1C[C@H](C)[C@@H](CN(C)Cc2ccccc2)Oc2ncc(/C=C/c3ccccc3)cc2C1=O | . | 5 | -1 | -21 | -15 | 13 | .
C[C@@H]1CN([C@@H](C)CO)C(=O)Cc2cc(N(C)C)ccc2O[C@H]1CN(C)Cc1ccc(Cl)c(Cl)c1 | 71* | -1 | 0 | 0 | -4 | 48* | 12µM*
Cc1noc(C)c1S(=O)(=O)N(C)C[C@@H]1OCCCC[C@H](C)Oc2ccc(NC(=O)C3CCCCC3)cc2C(=O)N([C@H](C)CO)C[C@H]1C | 17 | 2 | -1 | 29 | -18 | 6 | .
Cc1ccsc1/C=N/N1CCN(Cc2ccccc2)CC1 | -68 | -59 | 0 | 1 | 2 | 27* | -17%
CCC(=O)Nc1ccc2c(c1)C(=O)N(C)C[C@H](OC)[C@@H](C)CN(C(=O)c1ccccc1F)[C@H](C)CO2 | -11 | 2 | 0 | -2 | 4 | -2 | .
Cc1noc(C)c1NC(=O)N(C)C[C@@H]1Oc2ccc(NS(=O)(=O)c3ccccc3)cc2C(=O)N([C@@H](C)CO)C[C@H]1C | -13 | -7 | 1 | 6 | 13 | -4 | .
O=S(=O)(c1ccc(Cl)cc1)N1CCN(Cc2ccc(O)c3ncccc23)CC1 | 50 | 8 | 6 | 11 | -10 | 75* | -33%
C/C=C/c1ccc2c(c1)O[C@H](CN(C)C(=O)NCCC)[C@@H](C)CN([C@@H](C)CO)S2(=O)=O | -22 | -4 | 0 | -8 | -6 | 1 | .
CCN1CCN(Cc2ccc(NC(=O)c3cc(NC(=O)c4nccnc4N)cc(OC)c3)cc2C(F)(F)F)CC1 | -13 | 1 | 1 | . | 7 | ? | -22%
